Assay [1] has as its target T1, Protein cereblon/Cyclin-dependent kinase 2/Cyclin-dependent kinase 9 (Homo sapiens, UniProt P24941+P50750+Q96SW2). The experiment in a line: Protac activity at CRBN/CDK2/CDK9 in AR-negative human PC3 cells assessed as induction of CDK2 protein degradation at 1 uM after 12 hrs by Western blot analysis. It is filed as cell-based. The conditions noted are these: PC-3. In short, it runs like this:
(§1)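 PC-3 cells (5 × 10^5 per well) treated 12 h at single concentrations (50 nM, 500 nM, 1, 5 or 30 µM). RIPA lysates (50 µg) run on 10% SDS-PAGE and immunoblotted for CDK2, CDK5, CDK9 with β-tubulin loading control, then detected by chemiluminescence. Band intensities quantified densitometrically.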
In general terms: In western blotting, separated proteins are transferred to a membrane and probed.

For assay [2], the target named is Protein cereblon/Cyclin-dependent kinase 2 (Homo sapiens) (UniProt P24941+Q96SW2). The assay can be described thus: Protac activity at CRBN/CDK2 in AR-negative human PC3 cells assessed as induction of CDK2 protein degradation at 50 nM after 12 hrs by Western blot analysis. It is filed as cell-based. The settings on record: PC-3. In short, it runs like this: as §1

Assay [3] addresses Protein cereblon/Cyclin-dependent kinase 9 (Homo sapiens) (UniProt P50750+Q96SW2). The assay can be described thus: Protac activity at CRBN/CDK9 in AR-negative human PC3 cells assessed as induction of CDK9 protein degradation at 50 nM after 12 hrs by Western blot analysis. Type of assay: cell-based. The settings on record: PC-3. In short, it runs like this:
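PC-3 cells (DMEM/F12 1:1, 10% FBS, 1% pen/strep, 37 °C, 5% CO2) plated at 5 × 10^5 per well, exposed to compound for 12 h. RIPA lysates with protease inhibitors; 50 µg total protein run on 10% SDS-PAGE, transferred to PVDF, blocked in 5% milk/TBS-T. Probed with anti-CDK9 (1/1000), β-tubulin loading control, HRP secondary, chemiluminescence; bands scored as degradation detected or not.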

Assay [4] addresses Protein cereblon/Cyclin-dependent kinase 4 (Homo sapiens) (UniProt P11802+Q96SW2). The assay can be described thus: Protac activity at CRBN/CDK4 in AR-negative human PC3 cells assessed as induction of CDK4 protein degradation at 500 nM after 24 hrs by Western blot analysis. Type of assay: cell-based. The settings on record: PC-3. In short, it runs like this: (§2)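 PC-3 cells treated with 500 nM degrader for varying times. Lysates blotted for CDK2, CDK4, CDK6, CDK9, c-Myc and Mcl-1, each at 1/1000 primary antibody, with β-tubulin reference and chemiluminescent detection.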

For assay [5], the target named is Protein cereblon/Cyclin-dependent kinase 6 (Homo sapiens) (UniProt Q00534+Q96SW2). The experiment in a line: Protac activity at CRBN/CDK6 in AR-negative human PC3 cells assessed as induction of CDK4 protein degradation at 500 nM after 24 hrs by Western blot analysis. It is filed as cell-based. The settings on record: PC-3. In short, it runs like this:
as §2

The target of assay [6] is T1, Protein cereblon/Cyclin-dependent kinase 2/Cyclin-dependent kinase 9. The assay can be described thus: Protac activity at CRBN/CDK2/CDK9 in AR-negative human PC3 cells assessed as CDK2 degradation at 250 nM preincubated with pomalidomide for 2 hrs and measured after 8 hrs by Western blot analysis. Type of assay: cell-based. The conditions noted are these: PC-3. In short, it runs like this: (§3)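 PC-3 cells pretreated 2 h with 5 µM DMSO, FN-1501, pomalidomide or MG-132, then exposed to degrader at 250 nM for 8 h. Lysates probed for CDK2 and CDK9, β-tubulin as loading control. 50 µg protein per lane, 10% SDS-PAGE, chemiluminescent detection.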

Assay [7] shares this target. The experiment in a line: Protac activity at CRBN/CDK2/CDK9 in AR-negative human PC3 cells assessed as CDK2 degradation at 250 nM preincubated with proteasome inhibitor MG132 for 2 hrs and measured after 8 hrs by Western blot analysis. It is filed as cell-based. The conditions noted are these: PC-3. In short, it runs like this:
as §3

The test system of a further assay is L02. The assay can be described thus: Cytotoxicity against human LO2 cells assessed as reduction in cell viability after 5 days by CCK-8 assay. The settings on record: L02, 120 h. It is filed as cell-based. In short, it runs like this: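 Cells seeded at 3 × 10^3 per well for 24 h, then dosed in 10-point, 3-fold serial dilution from 10 µM. CCK-8 added after 5 days, 4 h at 37 °C, absorbance at 450 nm. IC50 averaged from three separate determinations (at least two independent runs, duplicate wells). PC-3 grown in DMEM/F12 (1:1), LO2 in RPMI 1640, both with 10% FBS.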
In general terms: Tetrazolium assays rely on reduction of a dye to a coloured formazan, in cell work by metabolically active cells.

For another assay, the target named is CDK2/Cyclin A2 (Homo sapiens, UniProt P24941). The experiment in a line: Inhibition of tracer K10 binding to NanoLuc-CDK2/Cyclin A (unknown origin) expressed in human HEK293 cells after 1 hr in presence of ATP by NanoBRET assay. It is filed as cell-based. In short, it runs like this:
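Cell-based target engagement run by a contract lab. HEK293 cells pretreated with NanoBRET Tracer K-10, then exposed to compound for 1 h with 10 µM ATP, and BRET signal read. 10-point, 3-fold dilutions from 1 µM. Staurosporine reference used 4-fold dilutions from 20 µM. IC50 from sigmoidal dose-response fit.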
In general terms: BRET reads energy transfer from a luciferase to a nearby fluorophore.

Assay [8] has as its system PC-3. The experiment in a line: Induction of cell cycle arrest in human PC3 cells assessed as accumulation at G0/G1 phase at 250 nM after 48 hrs by propidium iodide staining based flow cytometry (reference value: 59.80%). Type of assay: functional.
The test system of assay [9] is PC-3. The experiment in a line: Induction of cell cycle arrest in human PC3 cells assessed as accumulation at S phase at 250 nM after 48 hrs by propidium iodide staining based flow cytometry (reference value: 17.96%). Type of assay: functional.
Assay [10] has as its system PC-3. The experiment in a line: Induction of cell cycle arrest in human PC3 cells assessed as accumulation at S phase at 1 uM after 48 hrs by propidium iodide staining based flow cytometry (reference value: 17.96%). It is filed as functional.
In assay [11] the test system is PC-3. The assay can be described thus: Induction of cell cycle arrest in human PC3 cells assessed as accumulation at G0/G1 phase at 3 uM after 48 hrs by propidium iodide staining based flow cytometry (reference value: 59.80%). Type of assay: functional.
For assay [12], the target named is T1, Protein cereblon/Cyclin-dependent kinase 2/Cyclin-dependent kinase 9. The assay can be described thus: Protac activity at CRBN/CDK2/CDK9 in AR-negative human PC3 cells assessed as CDK9 degradation at 250 nM preincubated with pomalidomide for 2 hrs and measured after 8 hrs by Western blot analysis. Type of assay: cell-based. The conditions noted are these: PC-3. In short, it runs like this:
as §3

For assay [13] the target is unchanged. The experiment in a line: Protac activity at CRBN/CDK2/CDK9 in human HCT116 cells assessed as CDK9 degradation at 0.25 to 10 uM after 12 hrs by Westernblot analysis. Type of assay: cell-based. The settings on record: HCT-116. In short, it runs like this:
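22Rv1, HCT-116 (RPMI 1640, 10% FBS) and MCF-7 cells treated with degrader at indicated concentrations for 12 h. CDK2 and CDK9 blotted with β-tubulin loading control.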

For assay [14] the target is unchanged. The assay can be described thus: Protac activity at CRBN/CDK2/CDK9 in AR-negative human PC3 cells assessed as induction of CDK9 protein degradation at 1 uM after 12 hrs by Western blot analysis. It is filed as cell-based. The settings on record: PC-3. In short, it runs like this:
as §1

Active and inactive are the calls of the source. The calls are words filed in the database; no cut-off is given here.

Chain of Protein cereblon/Cyclin-dependent kinase 4 (Homo sapiens) (P11802 2-303 limits assumed): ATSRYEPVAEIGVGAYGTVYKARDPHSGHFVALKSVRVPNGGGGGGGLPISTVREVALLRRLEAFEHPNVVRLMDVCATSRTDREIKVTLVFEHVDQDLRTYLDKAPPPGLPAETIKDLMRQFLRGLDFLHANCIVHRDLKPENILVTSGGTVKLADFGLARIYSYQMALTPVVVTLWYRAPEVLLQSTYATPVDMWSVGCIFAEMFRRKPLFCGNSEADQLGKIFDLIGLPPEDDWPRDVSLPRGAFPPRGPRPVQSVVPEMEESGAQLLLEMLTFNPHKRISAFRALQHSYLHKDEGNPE
Chain of Protein cereblon/Cyclin-dependent kinase 4 (Homo sapiens) (Q96SW2 whole entry partner): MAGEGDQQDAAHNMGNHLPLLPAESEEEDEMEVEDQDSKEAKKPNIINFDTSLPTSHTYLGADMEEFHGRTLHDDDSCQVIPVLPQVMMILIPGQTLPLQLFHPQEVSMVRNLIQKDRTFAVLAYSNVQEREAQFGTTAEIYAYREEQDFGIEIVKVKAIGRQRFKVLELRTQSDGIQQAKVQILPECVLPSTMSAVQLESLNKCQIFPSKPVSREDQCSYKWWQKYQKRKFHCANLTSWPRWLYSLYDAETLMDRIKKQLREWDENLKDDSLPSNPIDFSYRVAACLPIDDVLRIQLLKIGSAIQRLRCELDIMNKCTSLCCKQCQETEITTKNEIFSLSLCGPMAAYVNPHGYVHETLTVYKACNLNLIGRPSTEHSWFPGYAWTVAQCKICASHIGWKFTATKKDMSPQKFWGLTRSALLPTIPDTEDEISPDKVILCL
Chain of Protein cereblon/Cyclin-dependent kinase 6 (Homo sapiens) (Q00534 whole entry, looked up): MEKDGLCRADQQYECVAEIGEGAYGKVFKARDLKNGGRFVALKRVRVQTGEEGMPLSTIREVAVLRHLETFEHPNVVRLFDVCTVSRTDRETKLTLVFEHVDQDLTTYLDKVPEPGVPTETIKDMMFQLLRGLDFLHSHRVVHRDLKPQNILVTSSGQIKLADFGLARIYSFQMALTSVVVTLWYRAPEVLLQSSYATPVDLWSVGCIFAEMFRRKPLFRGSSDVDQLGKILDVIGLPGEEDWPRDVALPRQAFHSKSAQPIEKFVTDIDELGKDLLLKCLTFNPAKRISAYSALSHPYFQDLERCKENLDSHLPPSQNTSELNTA
Chain of Protein cereblon/Cyclin-dependent kinase 6 (Homo sapiens) (Q96SW2 whole entry, looked up): as the sequence (Q96SW2 whole entry partner) above
Chain of Protein cereblon/Cyclin-dependent kinase 9 (Homo sapiens) (P50750 whole entry, looked up): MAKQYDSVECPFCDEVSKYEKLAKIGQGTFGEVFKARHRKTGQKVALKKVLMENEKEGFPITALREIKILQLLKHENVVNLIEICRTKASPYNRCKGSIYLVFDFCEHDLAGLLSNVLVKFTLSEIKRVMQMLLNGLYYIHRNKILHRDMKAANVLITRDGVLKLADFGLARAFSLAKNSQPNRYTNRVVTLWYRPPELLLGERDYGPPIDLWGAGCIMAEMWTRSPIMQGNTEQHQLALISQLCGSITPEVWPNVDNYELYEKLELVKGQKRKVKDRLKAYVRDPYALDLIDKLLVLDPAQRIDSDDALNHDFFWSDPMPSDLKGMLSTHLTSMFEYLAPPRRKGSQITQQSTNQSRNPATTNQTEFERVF
Chain of Protein cereblon/Cyclin-dependent kinase 9 (Homo sapiens) (Q96SW2 whole entry, looked up): as the sequence (Q96SW2 whole entry partner) above

A word on the IC50: it is the concentration that gives 50% inhibition. On to `O=C(CCC(=O)N1CCN(Cc2ccc(NC(=O)c3n[nH]cc3Nc3ncnc4[nH]ccc34)cc2)CC1)NCCNc1cccc2c1C(=O)N(C1CCC(=O)NC1=O)C2=O` (stereo unspecified), for which the outcome in assay [1], in assay [2], in assay [3], in assay [13] and in assay [14] was Active. The outcome in assay [4], in [5], in assay [6], in assay [7] and in assay [12] was inactive. The IC50 in the assay with L02 stood at 7.99 µM; at CDK2/Cyclin A2, 0.00742 µM. Besides, the Activity is recorded as 50.15% with PC-3 [8], 27.72% with PC-3 [9], 9.23% in the assay with PC-3 [10] and 52.76% with PC-3 [11].

The values above are taken from ChEMBL document CHEMBL4602651, “Development of selective mono or dual PROTAC degrader probe of CDK isoforms” (Eur J Med Chem, 2020).
